Test results reported in BindingDB's records for doi:10.1016/j.bmcl.2005.10.070 (Pharmacopeia, 2005).
Several values for one entry are separate records, joined by “and”; a condition that tells them apart may be missing. Identical values can stand only once.

Biological target: Protein farnesyltransferase subunit beta/geranylgeranyltransferase type-1 subunit alpha (Mus musculus, UniProt Q61239+Q8K2I1)
Assay: Anchorage-independent growth of transformed NIH3T3 cells in soft agar
In short: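 Transformed NIH-3T3 cells grown in soft agar; colonies photographed by video camera and counted; IC50 calculated from colony counts.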

For `O=C(NCCCn1ccnc1)C1CN(C2c3ccc(Cl)cc3CCc3cc(Br)cnc32)CCN1C(=O)NC1CCCCC1` (stereo unspecified) [4-(3-bromo-8-chloro-6,11-dihydro-5H-benzo[5,6]cyclohepta[1,2-b]pyridin-11-yl)-piperazine-1,2-dicarboxylicacid 1-cyclohexylamide 2-[(3-imidazol-1-yl-propyl)-amide]], the IC50 was 5 nM and 5.2 nM.
